DNMT1 inh = blocks human DNA methyltransferase DNMT1; P26358; DNMT1 molecular beacon, Hinp1I cleavage, fluorescence; inhibition (reported as % activation of signal), % at 10 µM; 360,000 tested, 0.83% active; AID 588458; in the data active = inhibition above about 50%
GRK2 aptamer HTS = blocks RNA aptamer binding to human GRK2 | 330,000 tested, 0.59% active | AID 488847 | bead flow cytometry, FAM-aptamer displacement from GRK2 | inhibition of aptamer binding, % at 10 µM | P25098;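 active = inhibition of aptamer binding above 40%, roughly 3 SD of noise, on plates passing a quality check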;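 note: median bead fluorescence of bound FAM aptamer so fluorescent compounds give negative values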
Target sequence (P25098 whole entry, looked up): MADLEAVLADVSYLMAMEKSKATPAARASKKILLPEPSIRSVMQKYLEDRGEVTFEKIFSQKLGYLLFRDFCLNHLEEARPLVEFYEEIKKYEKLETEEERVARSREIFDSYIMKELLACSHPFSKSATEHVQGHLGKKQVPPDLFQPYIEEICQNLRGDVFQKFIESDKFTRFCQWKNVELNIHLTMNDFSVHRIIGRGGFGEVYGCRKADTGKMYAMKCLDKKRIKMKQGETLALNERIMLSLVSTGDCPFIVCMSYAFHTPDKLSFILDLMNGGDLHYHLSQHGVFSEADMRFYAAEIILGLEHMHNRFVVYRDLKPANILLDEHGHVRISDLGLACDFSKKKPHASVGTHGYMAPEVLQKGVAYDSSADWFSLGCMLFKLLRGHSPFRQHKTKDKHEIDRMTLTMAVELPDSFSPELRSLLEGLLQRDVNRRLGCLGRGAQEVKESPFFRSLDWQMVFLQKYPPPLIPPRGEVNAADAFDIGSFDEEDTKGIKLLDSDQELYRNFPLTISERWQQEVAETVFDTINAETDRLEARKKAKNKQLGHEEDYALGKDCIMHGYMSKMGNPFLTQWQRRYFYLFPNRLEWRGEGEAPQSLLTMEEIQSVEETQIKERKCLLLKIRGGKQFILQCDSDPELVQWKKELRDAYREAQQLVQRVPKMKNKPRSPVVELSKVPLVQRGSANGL
LMPTP block = blocks human LMPTP phosphatase; P24666; recombinant LMPTP-A, OMFP fluorogenic substrate, fluorescence intensity; inhibition, % at 20 µM; 360,000 tested, 0.22% active;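 active = compounds that cut the enzyme signal by at least half of the control window in the single-dose screen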;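 note: plate controls were DMSO wells with enzyme plus substrate for no effect and substrate without enzyme for full effect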
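Test system: LMPTP-A phosphatase enzyme. Amount: LMPTP-A at 0.625 nM final in the reaction. Reagent: OMFP substrate, 400 µM final. Times: 50 min at room temperature. Signal: endpoint fluorescence intensity from OMFP dephosphorylation. Read-out basis: % inhibition. Benchmarks: no-enzyme and uninhibited controls.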
STEP inh = blocks human striatal-enriched tyrosine phosphatase; P54829; recombinant STEP, OMFP fluorogenic substrate, fluorescence; inhibition, % at 20 µM; 360,000 tested, 0.25% active;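 active = inhibition at 20 µM, scaled per plate between control wells, above about 37%, limit read from the data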;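 note: 0% = DMSO with enzyme and substrate and 100% = substrate only without enzyme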
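Test system: STEP tyrosine phosphatase / Reagent: OMFP at 25 µM / Doses: 20 µM, 1% DMSO / Read-out: percent inhibition scaled to no-enzyme and uninhibited-enzyme controls, plate-pattern corrected / Detection: FITC-channel fluorescence of OMFP product / Medium: Bis-Tris buffer pH 6.0, 2.5 mM DTT, 0.005% Tween 20 / Schedule: 20 min at room temperature, dark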
Scp-1 inhibitor = inhibitors of human Scp-1 phosphatase | Recombinant Scp1, phosphopeptide, malachite green phosphate absorbance | AID 493091 | 340,000 tested, 0.88% active | inhibition, % at 20 µM | Q9GZU7;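 active = inhibition above about 50% at 20 µM, limit read from the data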;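 note: plate controls were DMSO wells with enzyme for no effect and wells lacking enzyme for full effect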
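Times: enzyme reaction 45 min at room temperature, colour 5 min, stabilisation 30 min. Material: SCP-1 catalytic fragment, aa 76-261. Medium: Acidic Tris acetate buffer with magnesium and detergent. Signal: colorimetric free-phosphate detection, absorbance 630 nm. Read-out basis: % inhibition of SCP-1 phosphate liberation. Reagent: Phosphorylated 17-residue peptide substrate.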
SUMO1 PPI mod = modulators of human SUMO1-mediated protein-protein interactions; P63165; SUMO1 binding to a labelled peptide, TR-FRET, 1 h; inhibition, % at 20 µM; 360,000 tested, 0.33% active; in the data active = inhibition above about 37%
Beacon interf DR = beacon fluorescence artifact, dose response counter-screen; 200 tested, under 10 active; molecular beacon fluorescence, spectral interference counter-screen; IC50, µM; shares compounds with DNMT1 inh; call rule not given here
DNMT1 confirm = DNMT1 inhibition confirmation, single concentration | shares compounds with DNMT1 inh | DNMT1 molecular beacon HinP1I cleavage, fluorescence | inhibition, % at 10 µM | 2,300 tested, 8% active;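 active = average inhibition of at least 30% in the single-concentration confirmation test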
Beacon interf = counter-screen for DNMT1 inhibitors: spectral interference; activation (fluorescence interference), % at 10 µM; 2,300 tested, 1% active; DNMT1 molecular beacon spectral interference counterscreen, fluorescence 485/520; shares compounds with DNMT1 inh;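 active = activation of at least 30% at 10 µM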;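 note: DNMT1 catalytic domain with a HinP1I cleavage step and a FAM/dabcyl DNA beacon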
* hit, by the source's call. Hits are enriched below; roughly 2.2% of the tested compounds scored in any of these assays.

What do the screens show for `O=C(Nc1ccc(Cl)c(Cl)c1)C1CCCCC1`?
DNMT1 inh: 0; GRK2 aptamer HTS: 0; LMPTP block: 0; STEP inh: 3; Scp-1 inhibitor: -11; SUMO1 PPI mod: 6

Results for CC1CCCCN1CCNC(=O)C1CC(=O)N(c2ccc(F)c(Cl)c2)C1 (stereo not drawn) ?
DNMT1 inh: 1; GRK2 aptamer HTS: 0; LMPTP block: -3; STEP inh: 3; Scp-1 inhibitor: -3; SUMO1 PPI mod: -1

How did Cc1cccc(Nc2nnc(SCC(=O)NC(=O)Nc3ccc4c(c3)OCCO4)s2)c1 do in these assays?
DNMT1 inh: 50*; GRK2 aptamer HTS: 0; LMPTP block: -1; STEP inh: 1; Scp-1 inhibitor: -5; SUMO1 PPI mod: 0; DNMT1 confirm: -1; Beacon interf: 2

Results for Cc1nn(Cc2ccc(Cl)cc2)c(C)c1NC(=O)CSc1nc2c(c(C(F)(F)F)n1)CCc1ccccc1-2 ?
DNMT1 inh: 51*; GRK2 aptamer HTS: 0; LMPTP block: 2; STEP inh: 18; Scp-1 inhibitor: 6; SUMO1 PPI mod: 0; DNMT1 confirm: 0; Beacon interf: 0

How did O=C(O)c1cccc(-n2cccc2/C=C\[N+](=O)[O-])c1 do in these assays?
DNMT1 inh: 62*; GRK2 aptamer HTS: 18; LMPTP block: 1; STEP inh: 8; Scp-1 inhibitor: 43; SUMO1 PPI mod: 11; DNMT1 confirm: 7; Beacon interf: 5

How did CCOc1ccc(N=Nc2ccc(O)c3ncccc23)cc1 do in these assays?
DNMT1 inh: 4; GRK2 aptamer HTS: 4; LMPTP block: 4; STEP inh: 1; Scp-1 inhibitor: -10; SUMO1 PPI mod: -18

How did O=C(O)CCc1ccc(S(=O)(=O)Nc2cc(C(F)(F)F)ccc2N2CCCC2)cc1 do in these assays?
DNMT1 inh: 53*; LMPTP block: 4; STEP inh: 3; Scp-1 inhibitor: 30; SUMO1 PPI mod: 11; Beacon interf DR: >99; DNMT1 confirm: 76*; Beacon interf: -2

How did CC(C)n1c(=S)[nH]c2scc(-c3cccs3)c2c1=O do in these assays?
DNMT1 inh: 80*; GRK2 aptamer HTS: 1; LMPTP block: 15; STEP inh: 3; Scp-1 inhibitor: 45; SUMO1 PPI mod: -1; DNMT1 confirm: 14; Beacon interf: -1

Results for O=C(Cc1cc(C(=O)O)c2ccccc2n1)Nc1ccccc1 ?
DNMT1 inh: 16; GRK2 aptamer HTS: 0; LMPTP block: -1; STEP inh: 0; Scp-1 inhibitor: 3; SUMO1 PPI mod: 1

How did CC(C)CC(=O)N1CC=CC[C@@H](c2ccc(Cl)cc2)N(Cc2ccc(Cl)cc2)C(=O)[C@@H]1Cc1ccccc1 do in these assays?
DNMT1 inh: 0; LMPTP block: 5; STEP inh: 5; Scp-1 inhibitor: -6; SUMO1 PPI mod: 4

Results for CCOc1cc2[nH]c(=S)n(CCC(=O)NC3CCCCC3)c(=O)c2cc1OCC ?
DNMT1 inh: 51*; LMPTP block: 0; STEP inh: -4; SUMO1 PPI mod: 10; DNMT1 confirm: 2; Beacon interf: -1

Results for CCOc1ccccc1C(=O)OCC(=O)Nc1cccc(S(=O)(=O)NC2=NCCCCC2)c1 ?
DNMT1 inh: 1; LMPTP block: -1; STEP inh: 0; Scp-1 inhibitor: -2; SUMO1 PPI mod: -1

Results for O=C(NCCCO)c1ccc2nc(-c3ccco3)c(-c3ccco3)nc2c1 ?
DNMT1 inh: 49; LMPTP block: 0; STEP inh: 8; Scp-1 inhibitor: 22; SUMO1 PPI mod: 45*; DNMT1 confirm: 2; Beacon interf: 1

What do the screens show for `CS(=O)(=O)N(CC(=O)Nc1ccc2c(c1)OCO2)c1ccc2c(c1)OCO2`?
DNMT1 inh: -14; GRK2 aptamer HTS: 0; LMPTP block: 1; STEP inh: -1; Scp-1 inhibitor: -2; SUMO1 PPI mod: 2

What do the screens show for `COc1ccc(C(=O)C(=O)N2CCN(C(=O)OCc3ccccc3)CC2)cc1`?
LMPTP block: -1; SUMO1 PPI mod: -3

How did CCc1nc2ccc(C(=O)NCCOc3ccc(OC)cc3)cn2c1N(CC)CCN(C)C do in these assays?
DNMT1 inh: 9; LMPTP block: 1; STEP inh: 3; SUMO1 PPI mod: -6

How did C=CCn1c(SCC(=O)NC2CCCC2)nc2scc(-c3ccco3)c2c1=O do in these assays?
DNMT1 inh: 52*; GRK2 aptamer HTS: 1; LMPTP block: 6; STEP inh: 10; Scp-1 inhibitor: 1; SUMO1 PPI mod: 3; DNMT1 confirm: 2; Beacon interf: 3

What do the screens show for `O=C1OC(c2cccs2)=N/C1=C/c1ccc(-c2cccc(C(=O)O)c2)o1`?
DNMT1 inh: 85*; LMPTP block: 1; STEP inh: 16; Scp-1 inhibitor: 65*; SUMO1 PPI mod: 30; DNMT1 confirm: 13; Beacon interf: -1

How did CC1=CN2C(=N)/C(=C/c3ccco3)C(=O)N=C2S1 do in these assays?
DNMT1 inh: 6; GRK2 aptamer HTS: 7; LMPTP block: 1; STEP inh: -4; Scp-1 inhibitor: 6; SUMO1 PPI mod: -17

Results for O=C(Nc1cccc(S(=O)(=O)NC2=NCCC2)c1)c1cc(-c2ccco2)nc2ccccc12 ?
DNMT1 inh: 99*; GRK2 aptamer HTS: 0; LMPTP block: 61*; STEP inh: 6; Scp-1 inhibitor: 90*; SUMO1 PPI mod: 23; Beacon interf DR: >99; DNMT1 confirm: 56*; Beacon interf: -2

How did Cc1ccc2c(nc3s/c(=C/c4cccs4)c(=O)n32)c1C do in these assays?
DNMT1 inh: 33; LMPTP block: 2; STEP inh: 2; Scp-1 inhibitor: 22; SUMO1 PPI mod: -2

Results for Cc1noc(C)c1CCC(=O)N1CCCC(N2CCN(c3ccc(F)cc3)CC2)C1 (stereo not drawn) ?
DNMT1 inh: 86*; GRK2 aptamer HTS: 2; LMPTP block: -1; STEP inh: 1; Scp-1 inhibitor: 1; SUMO1 PPI mod: 1; DNMT1 confirm: 3; Beacon interf: 6

Results for O=C(Nc1ccc(Cl)cc1)c1cc(-c2cccs2)on1 ?
DNMT1 inh: 50*; GRK2 aptamer HTS: 0; LMPTP block: 21; STEP inh: 8; Scp-1 inhibitor: 4; SUMO1 PPI mod: 16; DNMT1 confirm: 1; Beacon interf: 2

High-throughput results from PubChem BioAssay.
